Results published in ChEMBL document CHEMBL1153772 (J Nat Prod, 2009).

Columns and labels:
[1] = test system: OVCAR-4; experiment: Cytotoxicity against human OVCAR4 cells assessed cell growth; format: functional
[2] = test system: M14; experiment: Cytotoxicity against human M14 cells assessed cell growth; format: functional
[3] = species: Homo sapiens; experiment: Stability in human plasma in presence of PBS at 40 uM after 3 hrs
[4] = Unbound fraction in mouse plasma at 1 uM; format: ADME, cell-free
[5] = test system: SW-620; experiment: Cytotoxicity against human SW620 cells assessed cell growth; format: functional
[6] = test system: CCRF-CEM; experiment: Cytotoxicity against human CCRF-CEM cells assessed cell growth; format: functional
[7] = test system: NCI/ADR-RES; experiment: Cytotoxicity against human NCI/ADR-RES cells assessed cell growth; format: functional
[8] = species: Homo sapiens; experiment: Unbound fraction in human plasma at 1 uM
[9] = test system: Vero; experiment: Cytotoxicity against african green monkey Vero cells; format: cell-based; conditions: Chlorocebus sabaeus
In short: (§1)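 IC50 value derived from at least three separate assay runs per sample.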

[10] = test system: PANC-1; experiment: Cytotoxicity against human PANC1 cells; format: functional, cell-based; in short: as §1
[11] = Permeability at 50 uM at pH 7.4 by PAMPA; format: ADME; conditions: read-out: permeability
[12] = test system: OVCAR-5; experiment: Cytotoxicity against human OVCAR5 cells assessed cell growth; format: functional
[13] = test system: BXPC-3; experiment: Cytotoxicity against human BxPC3 cells; format: functional, cell-based; in short: as §1
[14] = Cytotoxicity against human Hs 578T cells assessed cell growth; format: functional
[15] = Permeability at 50 uM at pH 5 by PAMPA; format: ADME; conditions: read-out: permeability
[16] = test system: IGROV-1; experiment: Cytotoxicity against human IGROV1 cells assessed cell growth; format: functional
[17] = test system: SR; experiment: Cytotoxicity against human SR cells assessed cell growth; format: functional
[18] = Protein binding in mouse plasma at 1 uM; format: ADME, cell-free; conditions: read-out: PPB (converted)
[19] = test system: BT-549; experiment: Cytotoxicity against human BT549 cells assessed cell growth; format: functional
[20] = test system: U-251; experiment: Cytotoxicity against human U251 cells assessed cell growth; format: functional
[21] = test system: 786-0; experiment: Cytotoxicity against human 786-0 cells assessed cell growth; format: functional
[22] = test system: COLO 205; experiment: Cytotoxicity against human COLO205 cells assessed cell growth; format: functional
[23] = test system: HL-60(TB); experiment: Cytotoxicity against human HL-60(TB) cells assessed cell growth; format: functional; in short: as §1
[24] = Metabolic stability in human liver microsomes assessed as compound metabolized at 1 uM in the presence of NADPH; format: ADME, Microsome; conditions: read-out: Activity
[25] = Solubility at pH 5; format: physicochemical; conditions: buffer
[26] = test system: KM12; experiment: Cytotoxicity against human KM12 cells assessed cell growth; format: functional
[27] = test system: SK-MEL-2; experiment: Cytotoxicity against human SK-MEL-2 cells assessed cell growth; format: functional
[28] = test system: NCI-H460; experiment: Cytotoxicity against human NCI-H460 cells assessed cell growth; format: functional
[29] = test system: NCI/ADR-RES; experiment: Cytotoxicity against human NCI/ADR-RES cells; format: functional, cell-based; in short: as §1
[30] = Stability in PBS and inorganic phosphate at 40 uM after 3 hrs; format: physicochemical; conditions: read-out: Stability
[31] = test system: MCF7; experiment: Cytotoxicity against human MCF7 cells assessed cell growth; format: functional
[32] = test system: A498; experiment: Cytotoxicity against human A498 cells assessed cell growth; format: functional
[33] = test system: HCT-116; experiment: Cytotoxicity against human HCT116 cells assessed cell growth; format: functional
[34] = test system: MDA-MB-231; experiment: Cytotoxicity against human MDA-MB-231 cells assessed cell growth; format: functional
[35] = Stability in PBS at 40 uM after 3 hrs; format: physicochemical; conditions: read-out: Stability
[36] = test system: LOX IMVI; experiment: Cytotoxicity against human LOXIMVI cells assessed cell growth; format: functional
[37] = Solubility at pH 6.2; format: physicochemical; conditions: buffer
[38] = Metabolic satbility in human liver microsomes assessed as compound remaining at 1 uM after 60 min in the presence of NADPH; format: ADME, Microsome; conditions: read-out: Stability
[39] = test system: UO-31; experiment: Cytotoxicity against human UO31 cells assessed cell growth; format: functional
[40] = test system: Malme-3M; experiment: Cytotoxicity against human MALME-3M cells assessed cell growth; format: functional
[41] = Metabolic satbility in mouse liver microsomes assessed as compound remaining at 1 uM after 60 min in the absence of NADPH; format: ADME, Microsome; conditions: read-out: Stability
[42] = test system: MDA-MB-468; experiment: Cytotoxicity against human MDA-MB-468 cells assessed cell growth; format: functional
[43] = test system: NCI-H522; experiment: Cytotoxicity against human NCI-H522 cells assessed cell growth; format: functional
[44] = Metabolic stability in mouse liver microsomes assessed as compound metabolized at 1 uM in the presence of NADPH; format: ADME, Microsome; conditions: read-out: Activity
[45] = test system: SF-295; experiment: Cytotoxicity against human SF295 cells assessed cell growth; format: functional

Which Activity [1] does the source give for CC(=O)N(C)CCc1cc(Br)c(OCCCNc2ncn(C)c3ncnc2-3)c(Br)c1 [APHROCALLISTIN] here?
The Activity was 33.32%.

And the Activity [2]?
The Activity was 73.49%.

What about the remaining at 3 h, 40 µM [3] of the same compound?
Its remaining at 3 h, 40 µM is 103%.

What about the fraction unbound at 1 µM [4] of the same compound?
The fraction unbound at 1 µM was 0.15.

And the Activity [5]?
Its Activity is 89.87%.

What about the Activity [6] of the same compound?
The Activity was 80.24%.

And the Activity [7]?
Its Activity is 72.89%.

What about the fraction unbound at 1 µM [8] of the same compound?
Its fraction unbound at 1 µM is 0.044.

And the IC50 [9]?
Its IC50 is 76.1 µM.

What about the IC50 [10] of the same compound?
Its IC50 is 22.8 µM.

What about the Papp at 50 µM [11] of the same compound?
Its Papp at 50 µM is 321 ×10⁻⁶ cm/s.

And the Activity [12]?
Its Activity is 88.65%.

What about the IC50 [13] of the same compound?
Its IC50 is 70.9 µM.

And the Activity [14]?
Its Activity is 52.48%.

And the Papp at 50 µM [15]?
The Papp at 50 µM was 33 ×10⁻⁶ cm/s.

And the Activity [16]?
The Activity was 64.84%.

What about the Activity [17] of the same compound?
The Activity was 10.72%.

What about the fraction unbound at 1 µM [18] of the same compound?
The fraction unbound at 1 µM was 0.15.

What about the Activity [19] of the same compound?
Its Activity is 56.49%.

What about the Activity [20] of the same compound?
Its Activity is 79.39%.

What about the Activity [21] of the same compound?
Its Activity is 70.65%.

What about the Activity [22] of the same compound?
Its Activity is 104.32%.

What about the Activity [23] of the same compound?
Its Activity is 39.94%.

What about the metabolised at 1 µM [24] of the same compound?
Its metabolised at 1 µM is 96.9%.

And the solubility [25]?
The solubility was over 267 µg/mL.

What about the Activity [26] of the same compound?
Its Activity is 88.97%.

And the Activity [27]?
Its Activity is 71.47%.

And the Activity [28]?
The Activity was 60.08%.

And the IC50 [29]?
The IC50 was 34.3 µM.

What about the remaining at 3 h, 40 µM [30] of the same compound?
The remaining at 3 h, 40 µM was 76.5%.

And the Activity [31]?
The Activity was 39.83%.

And the Activity [32]?
Its Activity is 71.71%.

And the Activity [33]?
Its Activity is 28.57%.

And the Activity [34]?
The Activity was 74.94%.

And the remaining at 3 h, 40 µM [35]?
Its remaining at 3 h, 40 µM is 99.7%.

What about the Activity [36] of the same compound?
The Activity was 55.23%.

And the solubility [37]?
Its solubility is over 267 µg/mL.

And the remaining at 1 h, 1 µM [38]?
Its remaining at 1 h, 1 µM is 3.08%.

And the Activity [39]?
The Activity was 79.45%.

What about the Activity [40] of the same compound?
Its Activity is 76.4%.

And the remaining at 1 h, 1 µM [41]?
The remaining at 1 h, 1 µM was 103%.

And the Activity [42]?
The Activity was 25.48%.

What about the Activity [43] of the same compound?
Its Activity is 36.6%.

And the metabolised at 1 µM [44]?
Its metabolised at 1 µM is 98.6%.

And the Activity [45]?
Its Activity is 50.01%.
